From PubChem
A selection: hits, their analogues and other compounds. The true share with any hit is near 4.4%.
TbMetRS inhib = Trypanosoma brucei MetRS inhibition; purified T. brucei MetRS, ATP depletion, Kinase-Glo luminescence; inhibition, % at 11.9 µM; 360,000 tested, 0.4% active; AID 624268;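 active = inhibition above a per-plate cutoff of the control wells' mean inhibition plus 3 SD, cut at about 5.5% in these data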;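 note: 0% = DMSO wells median and 100% = median of wells with control inhibitor compound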
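technique = Kinase-Glo luminescence, ATP depletion format | system = purified MetRS (methionyl-tRNA synthetase) enzyme from Trypanosoma brucei | timing = 15 min preincubation, 2 h reaction, all 25 °C | evaluation = percent inhibition versus plate control medians | dosing = single dose, 11.9 µM final nominal, 0.9% final DMSO | also added = substrates ATP, L-methionine and bulk Escherichia coli tRNA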
AI-2 QS mod = Vibrio harveyi AI-2 quorum sensing modulation; Vibrio harveyi JMH597 AI-2 luminescence/OD600 ratio, 9 h; active compounds read low; strain lacks LuxN and CqsS sensors; 0 = neutral-control median; activity change, % at 7.5 µM; 300,000 tested, 0.4% active; in the data active = activity change below about -75%, passing the limit was not always enough;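 note: luminescence divided by OD600 gain over 9 h not by final OD600 alone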
HTR2A ag = activates the mouse 5-HT2A serotonin receptor; P35363; activation, % at 7.6 µM; 360,000 tested, 0.66% active; CHO-K1 mHTR2A beta-arrestin complementation, luminescence; percent of 30 µM serotonin response; AID 624169;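 active = activation above a run cutoff, the mean activation of all tested compounds plus 3 SD, cut at about 14% in these data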;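 note: 0% = plate median of compound wells and 100% = 30 µM serotonin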
bovine MsrA act = bovine methionine sulfoxide reductase A activation; purified bovine MsrA, absorbance read-out; activation, % at 10.6 µM; 360,000 tested, 0.3% active; AID 602163; in the data active = activation above about 7.5%;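 note: 0% = vehicle and 100% = reference activator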
AHR act = activates the human aryl hydrocarbon receptor. P35869. AHR-responsive luciferase reporter cells, luminescence. activation, % at 5 µM. 320,000 tested, 2.5% active. AID 2796; in the data active = activation above about 47%;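 note: 0% = vehicle wells and 100% = reference agonist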
Target sequence (P35869 whole entry, looked up): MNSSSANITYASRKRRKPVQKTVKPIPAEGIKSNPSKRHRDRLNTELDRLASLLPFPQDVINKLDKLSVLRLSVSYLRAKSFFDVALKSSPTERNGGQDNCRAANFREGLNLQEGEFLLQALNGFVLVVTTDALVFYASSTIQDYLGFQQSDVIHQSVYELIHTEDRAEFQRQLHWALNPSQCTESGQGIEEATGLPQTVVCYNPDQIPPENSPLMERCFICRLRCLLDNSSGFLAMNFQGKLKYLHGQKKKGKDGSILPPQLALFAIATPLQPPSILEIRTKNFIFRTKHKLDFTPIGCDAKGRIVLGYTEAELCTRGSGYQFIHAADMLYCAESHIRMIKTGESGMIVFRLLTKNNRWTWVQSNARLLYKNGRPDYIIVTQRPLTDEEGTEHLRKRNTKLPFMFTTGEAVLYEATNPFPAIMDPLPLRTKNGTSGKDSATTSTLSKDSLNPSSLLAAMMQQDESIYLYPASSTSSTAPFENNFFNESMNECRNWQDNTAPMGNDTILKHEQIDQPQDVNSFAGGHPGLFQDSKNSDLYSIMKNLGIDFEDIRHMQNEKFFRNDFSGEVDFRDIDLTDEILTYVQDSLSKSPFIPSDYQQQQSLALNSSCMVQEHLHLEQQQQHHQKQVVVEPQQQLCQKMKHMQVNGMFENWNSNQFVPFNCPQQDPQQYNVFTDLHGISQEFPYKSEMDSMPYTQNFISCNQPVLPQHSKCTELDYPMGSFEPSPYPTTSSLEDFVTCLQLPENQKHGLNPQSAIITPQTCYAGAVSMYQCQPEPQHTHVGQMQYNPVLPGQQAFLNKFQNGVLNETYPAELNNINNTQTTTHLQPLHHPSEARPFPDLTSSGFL
MsrA inhibitor = inhibits bovine methionine sulfoxide reductase A. purified bovine MsrA, absorbance read-out. AID 651718. inhibition, % at 15.5 µM. 360,000 tested, 0.75% active; in the data active = inhibition above about 4.5%;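 note: 0% = vehicle wells with enzyme and 100% = reference inhibitor wells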
* marks the source's active call; other numbers are inactive results; / = not tested or not shown.

SMILES	TbMetRS inhib	AI-2 QS mod	HTR2A ag	bovine MsrA act	AHR act	MsrA inhibitor
Cc1csc(=Nc2ccccc2)n1C	0	5	-2	-3	-8	0
COc1ccc(C)cc1NC(=O)c1cnc2scc(C)n2c1=O	0	/	9	-6	/	-1
Cc1ccc(C(=O)Nc2nc3ccccc3s2)s1	-1	11	2	-1	79*	2
O=C(/C(C=Nc1cccc(C(F)(F)F)c1)=C(/O)c1ccco1)C(F)(F)F	0	23	-3	-4	4	2
CCOC(=O)c1[nH]c2ccccc2c1NC(=O)c1ccco1	0	24	-1	-2	40	1
Cc1csc2ncc(C(=O)Nc3cccc(C(F)(F)F)c3)c(=O)n12	0	-3	5	-1	23	0
CCc1ccc(Nc2nc(N)nc(CSc3nnnn3-c3ccccc3)n2)cc1	0	-13	-2	-2	50*	1
COc1cc(Cn2c3ccc(NC(=O)NCCc4ccccc4)cc3c(=O)n2C)ccc1F	0	/	-5	-3	/	1
CC1(c2ccccc2)NC(=O)N(CC(=O)NCc2cccc(Cl)c2)C1=O (centres undefined)	0	-34	3	-6	0	0
Cc1cccc2sc(NNC(=O)c3ccc4c(c3)OCCO4)nc12	-1	20	3	-7	59*	-1
Cc1cc(F)ccc1S(=O)(=O)N1CCCOC1CNC(=O)C(=O)NCCc1ccco1 (centres undefined)	0	/	7	-4	/	0
COc1ccc(-c2ccc(CCC(=O)O)n2CC(=O)Nc2cccc(OC)c2)cc1	-1	21	3	-2	2	4.7*
c1cncc(CSc2ccc(-c3ccc4c(c3)OCO4)nn2)c1	-1	-7	0	-4	95*	2
CCOc1ccc2[nH]cc(C(=O)NCc3ccccc3)c(=O)c2c1	0	6	-1	-4	24	2
COc1ccc2nc(-c3ccc(CN4CCC5(CC4)CNc4ccccc45)cc3)c(-c3ccccc3)nc2c1	/	/	/	/	/	1
CCN(CC)c1nc(N)c([N+](=O)[O-])c(NCCO)n1	0	30	-2	-3	3	4.7*
O=C(Nc1ccccc1Oc1ccccc1)c1cc([N+](=O)[O-])ccc1Cl	0	-12	8	-1	108*	0
Cc1nccn1S(=O)(=O)c1ccc(Br)cc1Br	0	4	0	0	-1	5.5*
NNc1ccc(Cl)nn1	-1	22	-2	-4	69*	-1
O=C(CCCSc1nc2ccccc2[nH]1)NC(c1ccccc1)c1ccccc1	0	36	-5	-6	2	0
CC(C)(C)c1n[nH]c(=S)n(/N=C/c2cccs2)c1=O	0	-77*	-1	0	8	3
O=C(Nc1ccccc1Cl)c1ccccc1Oc1ccc(C(F)(F)F)cc1[N+](=O)[O-]	-1	30	-1	0	75*	1
O=C(Nn1c(-c2ccccc2)nc2ccccc2c1=O)C1CCC1	1	10	1	-1	47*	-1
Cc1nn(Cc2ccc(F)cc2)c(Cl)c1/C=N/NC(=O)c1cccnc1	0	10	0	-4	52*	0
COc1ccc(CCNC(=O)c2cc(C3CC3)nc3c2cnn3C(C)C)cc1	0	/	-1	0	1	0
SMILES	TbMetRS inhib	AI-2 QS mod	HTR2A ag	bovine MsrA act	AHR act	MsrA inhibitor
CC(C)(C)N1C(=O)[C@H]2[C@@H](c3ccc(Br)cc3)N3C(=O)N(c4ccccc4)C(=O)[C@@]3(C)[C@H]2C1=O	0	11	8	1	3	1
COC(=O)C1=C(C)N(Cc2ccc(C(F)(F)F)cc2)C(=NCc2ccc3c(c2)OCO3)NC1c1cccc(Cl)c1 (centres undefined)	/	/	/	/	/	-2
Cc1cccc2nc(CSc3nc4ccccc4o3)cn12	0	-93*	3	-3	-3	2
COc1ccc(CNc2ncnc3c2[nH]c2cc(OC)c(OC)cc23)cc1	0	13	-7	-1	14	0
CC(=O)n1cc([C@@H]2C=C(C(=O)NCc3ccccc3)O[C@H](OCc3ccc(CO)cc3)C2)c2ccccc21	0	20	-2	-1	66*	-1
c1ccc(N2CCN(c3cnccn3)CC2)nc1	-3	5	1	-6	0	2
COc1ccc(Nc2nc(-c3c[nH]c4ccccc34)cs2)cc1	0	-2	-3	-5	76*	1
CC1Cc2nc(SCC(=O)Nc3nc4ccccc4s3)n(C)c(=O)c2S1 (centres undefined)	0	18	10	-3	60*	1
Cc1[nH]c2ccc3ccccc3c2c(=O)c1C/C=C/Cl	4	25	-2	-1	47*	2
COc1ccc(C(=O)NCC2CCN(C(=O)C(=O)c3cccs3)CC2)cc1	/	/	/	/	/	1
CC(=NCCc1ccccc1)C1=C(O)CCC1=O	-2	8	2	-9	1	0
CN1C(=O)[C@@H]2[C@H](C1=O)[C@@H]1C(=O)Nc3ccccc3C(=O)N1[C@@H]2c1cccc(Br)c1	0	12	-2	-3	29	-1
CCCC[C@@H]1CC2=C(C(=O)OC(C)(C)O2)[C@H](c2ccc(C(C)C)cc2)O1	-1	/	-1	1	/	0
Cc1cccc(C(=O)Nc2sc(C)c(-c3ccccc3)c2C#N)c1	-3	24	-2	-13	50*	1
COc1ccccc1OCCn1cc(/C=N/n2cnnc2)c2ccccc21	-1	16	-6	-5	49*	1
c1ccc(CNc2nc(-c3cccnc3)nc3ccccc23)cc1	0	34	-8	-3	/	1
CCN(c1ccc(NC(=O)c2ccc(N3CCCC3=O)cc2)cc1)C(C)C	0	27	2	-2	-4	0
CCCCN(C(=O)c1ccc([N+](=O)[O-])s1)c1c(N)n(CC(C)C)c(=O)[nH]c1=O	0	11	5	-1	-4	2
C=CCN1[C@@H](C)[C@H](c2ccccc2)Oc2cccc(N3CCCC(C)C3)c2S1(=O)=O (some centres undefined)	/	/	/	/	/	1
Cc1ccc(C)c(N2N=C(C(=O)OCc3nnc(-c4ccccc4)o3)CCC2=O)c1	-1	14	7	-1	0	-1
COc1cccc2sc(NNC(=O)COc3ccccc3)nc12	0	6	0	-4	51*	1
Cc1ccccc1NCc1nc2ccccc2n1C	-2	-1	-1	-4	79*	0
COc1cccc2sc(NC(=O)c3ccc(Br)s3)nc12	-1	21	-8	-4	71*	1
C/C(=N\Nc1nc2ccccc2[nH]1)c1ccc(Cl)s1	3	34	-3	-2	73*	2
COc1cc(NCCCC(C)N)c2ncccc2c1 (centres undefined)	3	8	1	12*	/	-1
CCc1ccc(OCC(=O)N/N=C(\C)c2ccc(O)cc2O)cc1	-1	-78*	-1	-3	9	0
COc1cc(C(=O)C(=O)c2cc(OC)c(O)c(OC)c2)cc(OC)c1O	0	14	1	0	-1	0
